SMILES strings stand for the structures. The source made the active and inactive calls. No cut-off for these calls is given here.

Data set [1] concerns Rattus norvegicus. The experiment in a line: Toxicity in Wistar rat assessed as body weight gain at 10 to 40 mg/kg, po administered daily for 7 days. Type of data set: organism-based. Also on record: dose 10-40 mg/kg, route oral. To be noted: in vivo, 168 h. Put shortly: (§1)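 Male Wistar rats, six per group, compound dosed by gavage in water/Tween 80 (97:3) daily for 7 days, with or without DMH 40 mg/kg sc. Body weight and water intake recorded daily; mean ± SD.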

Data set [2] relates to Rattus norvegicus. The data set can be described thus: Toxicity in Wistar rat assessed as body weight gain at 40 mg/kg, po administered five times per week for 4 weeks. It counts as organism-based. Also on record: dose 40 mg/kg, route oral. To be noted: in vivo, 672 h. In outline:
(§2)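 Male Wistar rats, six per group, dosed by gavage in water/Tween 80 (97:3) five times weekly for 4 weeks, with or without DMH (four sc injections of 40 mg/kg in the first 2 weeks). Body weight and water intake recorded daily; mean ± SD.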

For data set [3], the system named is Rattus norvegicus. The experiment in a line: Toxicity in Wistar rat assessed as change in water intake at 10 to 40 mg/kg, po administered daily for 7 days. Also on record: dose 10-40 mg/kg, route oral. To be noted: in vivo, 168 h. It counts as organism-based. Put shortly:
as §1

The subject of data set [4] is Rattus norvegicus. The data set can be described thus: Toxicity in Wistar rat assessed as change in water intake at 40 mg/kg, po administered five times per week for 4 weeks. Type of data set: organism-based. Also on record: dose 40 mg/kg, route oral. Particulars: in vivo, 672 h. In outline: as §2
Data set [5] deals with Rattus norvegicus. The experiment in a line: Antigenotoxic activity in Wistar rat peripheral blood assessed as reduction in DMH-induced increase in nucleoids at 10 mg/kg, po administered daily for 7 days. It counts as functional. Also on record: scale not given: the % may be the effect or the level left. Put shortly:
(§3)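 Male Wistar rats, six per group. Compound in water/Tween 80 (97:3) given by daily gavage for 7 days. DMH 40 mg/kg sc given 4 h before sampling on day 7. Cells used only at ≥80% viability. Scoring: 100 nucleoids per animal visually classed 0–3 by tail length relative to head diameter. % reduction = (DMH − treated)/(DMH − negative control) × 100, based on damaged cells.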

Data set [6] concerns Rattus norvegicus. The data set can be described thus: Antigenotoxic activity in Wistar rat peripheral blood assessed as reduction in DMH-induced increase in nucleoids at 20 mg/kg, po administered daily for 7 days. Type of data set: functional. Also on record: scale not given: the % may be the effect or the level left. In outline:
as §3

The subject of data set [7] is Rattus norvegicus. The data set can be described thus: Antigenotoxic activity in Wistar rat peripheral blood assessed as reduction in DMH-induced increase in nucleoids at 40 mg/kg, po administered daily for 7 days. Also on record: scale not given: the % may be the effect or the level left. It counts as functional. Put shortly: as §3
Data set [8] relates to Rattus norvegicus. The data set can be described thus: Anticarcinogenic activity in Wistar rat colon assessed as reduction in frequency of DMH-induced aberrant crypt foci in proximal segment at 10 to 40 mg/kg, po administered five times per week for 4 weeks. Type of data set: functional, organism-based. In outline:
(§4)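 Male Wistar rats (~120 g, 4−5 weeks old, 1 week acclimation), six per group. Compound in water/Tween 80 (97:3) given by gavage five times weekly for 4 weeks. DMH dissolved in EDTA solution, 160 mg/kg total given as four sc injections of 40 mg/kg, twice weekly over the first 2 weeks. Colons formalin-fixed 24 h, stained with 0.02% methylene blue; 50 fields per segment at 100×; ACF counted, mean ± SD, ANOVA/Tukey.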

For data set [9], the system named is Rattus norvegicus. The experiment in a line: Anticarcinogenic activity in Wistar rat colon assessed as reduction in frequency of DMH-induced aberrant crypt foci in middle segment at 10 to 40 mg/kg, po administered five times per week for 4 weeks. It counts as functional, organism-based. In outline:
as §4

The test system of data set [10] is Rattus norvegicus. The data set can be described thus: Anticarcinogenic activity in Wistar rat colon assessed as reduction in frequency of DMH-induced aberrant crypt foci in distal segment at 10 to 40 mg/kg, po administered five times per week for 4 weeks. It counts as functional, organism-based. In outline: as §4

For `O=C1OC[C@H](Cc2ccc3c(c2)OCO3)[C@H]1Cc1ccc2c(c1)OCO2` [HINOKININ], the Activity entry in the data set on Rattus norvegicus [1] is reported as “Non-toxic”; with Rattus norvegicus [2] it was “Non-toxic”; in the data set on Rattus norvegicus [3], “Non-toxic”; in the data set with Rattus norvegicus [4], “Non-toxic”; in the data set with Rattus norvegicus [5], 43.2%; in the data set with Rattus norvegicus [6], 50.4%. Moreover, the Activity with Rattus norvegicus [7] is listed as 54.7%. Further, the result in the data set with Rattus norvegicus [8] was inactive. Also, the outcome in the data set on Rattus norvegicus [9] and in the data set on Rattus norvegicus [10] was Active.

The values above are taken from ChEMBL document CHEMBL3351743, “Chemopreventive effects of (-)-hinokinin against 1,2-dimethylhydrazine-induced genotoxicity and preneoplastic lesions in rat colon” (J Nat Prod, 2014).
